Reference: ChEMBL document CHEMBL5036319, “Discovery of Novel Benzothiazepinones as Irreversible Covalent Glycogen Synthase Kinase 3β Inhibitors for the Treatment of Acute Promyelocytic Leukemia” (J Med Chem, 2021)

Legend:
[1] = Induction in caspase-mediated apoptosis in human NB-4 cells assessed as late apoptotic cells at 12.5 uM incubated for 24 hrs by Annexin V-FITC/propidium iodide staining based flow cytometry analysis (reference value: 1.06%); assay type: functional
[2] = Induction in caspase-mediated apoptosis in human NB4-DR1 cells assessed as late apoptotic cells at 25 uM incubated for 24 hrs in presence of Z-VAD-FMK by Annexin V-FITC/propidium iodide staining based flow cytometry analysis (reference value: 2.54%); assay type: functional
[3] = Induction in caspase-mediated apoptosis in human NB-4 cells assessed as late apoptotic cells at 50 uM incubated for 24 hrs by Annexin V-FITC/propidium iodide staining based flow cytometry analysis (reference value: 1.06%); assay type: functional
[4] = test system: MOLT-4; experiment: Cytotoxicity against human MOLT-4 cells assessed as reduction in cell viability measured after 24 hrs by CCK-8 assay; assay type: functional, cell-based; conditions: MOLT-4, 24 h
In short: (§1)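 Cells were grown in RPMI-1640 or high-glucose DMEM with 10% FBS at 37 °C, 5% CO2, and seeded at 3 × 10^4 cells/well. Exposure was 24 h across serial concentrations (0−1000 μM in the screen). […] Three independent experiments, mean ± SEM.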

[5] = target: Glycogen synthase kinase-3 alpha (Homo sapiens) (UniProt P49840); experiment: Inhibition of recombinant human GSK-3alpha at 100 uM by mobility shift assay relative to control
Sequence of Glycogen synthase kinase-3 alpha (Homo sapiens) (P49840 2-483 limits assumed): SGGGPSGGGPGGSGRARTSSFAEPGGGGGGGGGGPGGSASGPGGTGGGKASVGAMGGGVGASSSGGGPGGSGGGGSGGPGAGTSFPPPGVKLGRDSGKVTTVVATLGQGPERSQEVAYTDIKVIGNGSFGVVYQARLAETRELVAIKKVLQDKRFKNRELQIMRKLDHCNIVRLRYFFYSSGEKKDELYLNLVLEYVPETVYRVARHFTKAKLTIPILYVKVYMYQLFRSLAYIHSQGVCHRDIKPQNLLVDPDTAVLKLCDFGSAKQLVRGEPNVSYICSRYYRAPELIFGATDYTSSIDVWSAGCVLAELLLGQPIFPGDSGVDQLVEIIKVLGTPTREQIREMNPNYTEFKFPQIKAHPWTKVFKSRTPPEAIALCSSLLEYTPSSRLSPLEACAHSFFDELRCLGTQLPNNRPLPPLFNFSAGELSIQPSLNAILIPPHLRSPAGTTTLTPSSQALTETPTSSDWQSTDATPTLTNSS

[6] = Induction in caspase-mediated apoptosis in human NB-4 cells assessed as necrotic cells at 25 uM incubated for 24 hrs by Annexin V-FITC/Propidium iodide staining based flow cytometry analysis (reference value: 0.352%); assay type: functional
[7] = Induction in caspase-mediated apoptosis in human NB-4 cells assessed as late apoptotic cells at 25 uM incubated for 24 hrs by Annexin V-FITC/propidium iodide staining based flow cytometry analysis (reference value: 1.06%); assay type: functional
[8] = Induction in caspase-mediated apoptosis in human NB4-DR1 cells assessed as early apoptosis cells at 100 uM incubated for 24 hrs in presence of Z-VAD-FMK by Annexin V-FITC/propidium iodide staining based flow cytometry analysis (reference value: 0.875%); assay type: functional
[9] = Tmax in ICR mouse at 15 mg/kg, ip administered as single dose measured upto 8 hrs by LC-MS/MS analysis; assay type: ADME, organism-based; conditions: in vivo
In short: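 Male ICR mice (30 g) received a single 15 mg/kg i.p. bolus in corn oil. Orbital blood went into K3EDTA tubes at 0.08–8 h, three animals per time point (composite profile). Plasma was protein-precipitated with acetonitrile and analysed by LC–MS/MS; non-compartmental analysis.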

[10] = target: Glycogen synthase kinase-3 beta (Homo sapiens, UniProt P49841); experiment: Inhibition of recombinant human GSK-3beta using GS-2 peptide as substrate incubated for 30 mins in presence of ATP by kinase-glo luminescence assay
Sequence of Glycogen synthase kinase-3 beta (P49841 whole entry): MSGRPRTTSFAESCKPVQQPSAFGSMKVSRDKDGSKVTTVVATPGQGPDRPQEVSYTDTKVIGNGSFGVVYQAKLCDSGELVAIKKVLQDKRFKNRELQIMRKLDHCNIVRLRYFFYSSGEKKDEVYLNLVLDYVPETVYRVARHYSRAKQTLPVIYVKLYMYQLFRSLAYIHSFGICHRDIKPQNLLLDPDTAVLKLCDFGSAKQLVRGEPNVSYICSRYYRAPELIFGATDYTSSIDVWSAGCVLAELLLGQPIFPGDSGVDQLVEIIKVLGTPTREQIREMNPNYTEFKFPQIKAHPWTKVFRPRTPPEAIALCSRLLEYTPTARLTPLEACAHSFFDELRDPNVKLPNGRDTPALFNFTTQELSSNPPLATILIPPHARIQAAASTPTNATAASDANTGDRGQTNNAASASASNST

[11] = Induction in caspase-mediated apoptosis in human NB-4 cells assessed as late apoptotic cells at 50 uM incubated for 24 hrs in presence of Z-VAD-FMK by Annexin V-FITC/propidium iodide staining based flow cytometry analysis (reference value: 1.15%); assay type: functional
[12] = Induction in caspase-mediated apoptosis in human NB-4 cells assessed as necrotic cells at 25 uM incubated for 24 hrs in presence of Z-VAD-FMK by Annexin V-FITC/propidium iodide staining based flow cytometry analysis (reference value: 0.167%); assay type: functional
[13] = Cytotoxicity against human L02 cells assessed as cell viability at 0 to 50 uM incubated for 24 hrs by CCK-8 assay relative to control; assay type: cell-based; conditions: dose 0-50 µM, read-out: Activity
In short: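 HUVEC and LO2 normal cells were cultured in RPMI-1640 or DMEM with 10% FBS at 37 °C, 5% CO2, and seeded at 3 × 10^4 cells/well. They were exposed for 24 h to graded concentrations. CCK-8 incubation was 3 h at 37 °C, with A450 read and viability expressed versus untreated control. Three independent experiments, mean ± SEM.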

[14] = test system: NB4-DR1; experiment: Antiproliferative activity against human NB4-DR1 cells assessed as reduction in cell viability incubated for 24 hrs by CCK-8 assay; assay type: functional, cell-based; conditions: NB4-DR1, 24 h; in short: as §1

inhibition [5]: 87.3% | Tmax [9]: 1 h | IC50 [10]: 6.6 µM
SMILES: C=CC(=O)N1C(=O)CC(c2ccc(F)cc2)Sc2ccccc21 (centres undefined)
Activity [1]: 8.04% | Activity [2]: 5.45% | Activity [3]: 74% | IC50 [4]: 75.6 µM | Activity [6]: 11.6% | Activity [7]: 45.6% | Activity [8]: 2.19% | Activity [11]: 11.7% | Activity [12]: 1.38% | viability at 24 h, up to 50 µM [13]: > 80% | IC50 [14]: 26.4 µM
